Active and inactive are the calls of the source. No cut-off for these calls is given here.
Key:
INA-6 [1] = assay: Inhibition of heat shock response in human INA-6 cells assessed as reduction in HSF-1 mediated upregulation of the heat shock protein HSP72 at 50 uM preincubated for 4 hrs followed by HSP90 inhibitor and HSR inducer NVP-AUY922 addition measured after 4 hrs by ELISA; assay type: functional, cell-based
In short: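 HSP72 quantified by ELISA in the same protein lysates used for Western blots. INA-6 cells received compound for 4 h, then NVP-AUY922 co-treatment for 4 h more to stimulate HSF1. DMSO-only and NVP-AUY922-only cells served as negative and positive controls.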

INA-6 [2] = assay: Inhibition of heat shock response in human INA-6 cells assessed as reduction in HSF-1 mediated upregulation of the heat shock protein HSP27 at 50 uM preincubated for 4 hrs followed by HSP90 inhibitor and HSR inducer NVP-AUY922 addition measured after 4 hrs by Western blot method; assay type: functional, cell-based
In short: (§1)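 INA-6 myeloma cells pretreated with test compound for 4 h, then co-treated with the HSP90 inhibitor/HSR inducer NVP-AUY922 for a further 4 h. Cells harvested; HSP72, HSP27, HSF1 or phospho-HSF1 probed by Western blot with β-actin as loading control. DMSO-only cells were the negative control; NVP-AUY922-only cells were the positive control.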

INA-6 [3] = assay: Inhibition of heat shock response in human INA-6 cells assessed as reduction in HSF-1 mediated upregulation of the heat shock protein HSP27 at 50 uM preincubated for 4 hrs followed by HSP90 inhibitor and HSR inducer NVP-AUY922 addition measured after 4 hrs by ELISA; assay type: functional, cell-based
[4] = target: CCR4-NOT transcription complex subunit 1 (Homo sapiens) (UniProt A5YKK6); assay: Binding affinity to CCR4-NOT transcription complex subunit 1 in human INA-6 cells after 3 hrs by nanoLC-MS/MS method; assay type: cell-based
In short: (§2)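 The biotinylated inhibitor was loaded on streptavidin beads, with empty beads as the control. Eluates were trypsin-digested and run by nanoLC-MS/MS. Inhibitor/control ratios came from label-free quantification, taken as medians of five biological replicates. Enrichment was called at Benjamini-Hochberg-adjusted limma p < 0.02.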

[5] = target: Serine/threonine-protein kinase mTOR (Homo sapiens) (UniProt P42345); assay: Binding affinity to mTOR protein in human INA-6 cells after 3 hrs by nanoLC-MS/MS method; assay type: cell-based; in short: as §2
[6] = target: CCR4-NOT transcription complex subunit 6-like (Homo sapiens) (UniProt Q96LI5); assay: Binding affinity to CCR4-NOT transcription complex subunit 6-like in human INA-6 cells after 3 hrs by nanoLC-MS/MS method; assay type: cell-based; in short: as §2
[7] = target: DNA-dependent protein kinase catalytic subunit (Homo sapiens) (UniProt P78527); assay: Binding affinity to PRKDC protein in human INA-6 cells after 3 hrs by nanoLC-MS/MS method; assay type: cell-based; in short: as §2
[8] = target: Serine-protein kinase ATM (Homo sapiens) (UniProt Q13315); assay: Binding affinity to ATM protein in human INA-6 cells after 3 hrs by nanoLC-MS/MS method; assay type: cell-based; in short: as §2
Chain of Serine-protein kinase ATM (Homo sapiens) (Q13315 whole entry): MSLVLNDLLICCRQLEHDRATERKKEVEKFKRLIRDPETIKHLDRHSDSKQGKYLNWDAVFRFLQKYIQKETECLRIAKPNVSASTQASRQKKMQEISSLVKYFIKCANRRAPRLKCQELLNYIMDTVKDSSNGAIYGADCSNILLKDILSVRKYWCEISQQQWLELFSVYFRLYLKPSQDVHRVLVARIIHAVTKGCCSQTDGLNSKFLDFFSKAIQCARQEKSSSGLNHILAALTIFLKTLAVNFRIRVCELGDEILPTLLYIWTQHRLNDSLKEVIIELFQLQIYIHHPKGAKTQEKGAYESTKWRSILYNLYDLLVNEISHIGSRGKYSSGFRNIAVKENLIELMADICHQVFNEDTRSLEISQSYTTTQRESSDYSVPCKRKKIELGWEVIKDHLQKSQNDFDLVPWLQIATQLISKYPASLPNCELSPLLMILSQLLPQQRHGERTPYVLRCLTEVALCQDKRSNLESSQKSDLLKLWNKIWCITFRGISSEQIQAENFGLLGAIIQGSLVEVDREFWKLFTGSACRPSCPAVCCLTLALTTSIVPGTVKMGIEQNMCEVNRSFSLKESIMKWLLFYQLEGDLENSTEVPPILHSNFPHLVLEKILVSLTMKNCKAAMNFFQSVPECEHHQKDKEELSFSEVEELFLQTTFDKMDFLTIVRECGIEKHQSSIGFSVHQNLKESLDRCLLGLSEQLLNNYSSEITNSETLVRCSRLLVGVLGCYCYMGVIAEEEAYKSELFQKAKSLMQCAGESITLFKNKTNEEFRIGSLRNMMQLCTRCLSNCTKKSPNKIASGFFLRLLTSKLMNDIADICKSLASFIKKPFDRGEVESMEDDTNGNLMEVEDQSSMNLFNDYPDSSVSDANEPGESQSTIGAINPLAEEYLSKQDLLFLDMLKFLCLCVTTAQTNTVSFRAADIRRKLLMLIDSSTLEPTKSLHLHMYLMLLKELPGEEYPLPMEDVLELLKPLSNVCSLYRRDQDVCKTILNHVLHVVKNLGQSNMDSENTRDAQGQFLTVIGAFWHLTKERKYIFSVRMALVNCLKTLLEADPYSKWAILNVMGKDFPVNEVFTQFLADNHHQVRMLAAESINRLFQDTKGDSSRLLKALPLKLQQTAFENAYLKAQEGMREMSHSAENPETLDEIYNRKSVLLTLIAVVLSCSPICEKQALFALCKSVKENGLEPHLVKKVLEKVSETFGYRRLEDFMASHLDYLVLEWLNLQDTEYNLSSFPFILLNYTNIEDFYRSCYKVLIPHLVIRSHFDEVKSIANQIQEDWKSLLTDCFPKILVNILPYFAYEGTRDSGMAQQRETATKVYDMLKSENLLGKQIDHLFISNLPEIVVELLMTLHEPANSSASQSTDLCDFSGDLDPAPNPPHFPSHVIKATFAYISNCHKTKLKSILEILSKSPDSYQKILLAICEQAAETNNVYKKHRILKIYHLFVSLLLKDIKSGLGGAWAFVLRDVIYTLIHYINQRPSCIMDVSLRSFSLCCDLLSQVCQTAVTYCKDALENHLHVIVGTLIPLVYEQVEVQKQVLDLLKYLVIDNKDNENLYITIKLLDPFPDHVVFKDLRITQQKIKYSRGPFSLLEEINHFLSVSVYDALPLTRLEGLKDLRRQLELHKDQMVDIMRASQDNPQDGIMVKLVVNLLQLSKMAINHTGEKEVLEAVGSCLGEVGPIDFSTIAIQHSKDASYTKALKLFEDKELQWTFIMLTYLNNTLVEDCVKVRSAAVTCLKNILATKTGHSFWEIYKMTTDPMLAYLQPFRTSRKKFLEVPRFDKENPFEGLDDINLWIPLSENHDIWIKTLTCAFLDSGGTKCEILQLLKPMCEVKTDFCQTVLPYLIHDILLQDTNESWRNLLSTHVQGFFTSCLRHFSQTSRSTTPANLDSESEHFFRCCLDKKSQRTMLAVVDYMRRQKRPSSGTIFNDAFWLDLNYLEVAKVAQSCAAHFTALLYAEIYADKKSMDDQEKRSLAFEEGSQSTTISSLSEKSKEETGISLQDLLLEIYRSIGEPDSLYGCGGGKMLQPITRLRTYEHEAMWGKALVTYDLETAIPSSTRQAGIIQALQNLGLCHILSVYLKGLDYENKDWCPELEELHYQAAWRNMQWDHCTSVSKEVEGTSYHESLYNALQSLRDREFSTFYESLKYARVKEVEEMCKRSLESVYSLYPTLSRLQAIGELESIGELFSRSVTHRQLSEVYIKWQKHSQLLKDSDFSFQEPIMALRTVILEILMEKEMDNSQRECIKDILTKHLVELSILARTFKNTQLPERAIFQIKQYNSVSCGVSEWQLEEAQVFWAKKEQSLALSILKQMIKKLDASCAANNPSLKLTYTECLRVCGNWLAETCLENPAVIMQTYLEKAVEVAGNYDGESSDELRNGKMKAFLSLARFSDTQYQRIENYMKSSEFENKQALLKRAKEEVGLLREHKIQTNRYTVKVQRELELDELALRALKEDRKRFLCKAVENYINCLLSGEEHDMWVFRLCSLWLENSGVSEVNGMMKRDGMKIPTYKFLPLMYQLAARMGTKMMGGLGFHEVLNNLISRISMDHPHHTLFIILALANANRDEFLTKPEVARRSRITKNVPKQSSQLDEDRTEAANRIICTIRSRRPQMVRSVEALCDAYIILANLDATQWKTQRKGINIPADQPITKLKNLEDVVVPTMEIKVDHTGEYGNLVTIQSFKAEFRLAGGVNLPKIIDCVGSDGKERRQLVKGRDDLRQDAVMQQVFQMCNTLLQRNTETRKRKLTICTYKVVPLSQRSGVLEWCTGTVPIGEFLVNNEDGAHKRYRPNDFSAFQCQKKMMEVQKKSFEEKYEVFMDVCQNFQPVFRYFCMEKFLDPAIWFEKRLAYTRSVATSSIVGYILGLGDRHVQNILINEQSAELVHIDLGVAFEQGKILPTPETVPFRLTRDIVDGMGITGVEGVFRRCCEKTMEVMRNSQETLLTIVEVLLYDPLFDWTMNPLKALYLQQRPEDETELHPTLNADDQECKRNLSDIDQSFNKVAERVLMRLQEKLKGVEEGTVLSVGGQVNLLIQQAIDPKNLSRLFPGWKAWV

[9] = target: CCR4-NOT transcription complex subunit 9 (Homo sapiens) (UniProt Q92600); assay: Binding affinity to RCD1 protein in human INA-6 cells after 3 hrs by nanoLC-MS/MS method; assay type: cell-based; in short: as §2
Chain of CCR4-NOT transcription complex subunit 9 (Homo sapiens) (Q92600 whole entry, one chain of several): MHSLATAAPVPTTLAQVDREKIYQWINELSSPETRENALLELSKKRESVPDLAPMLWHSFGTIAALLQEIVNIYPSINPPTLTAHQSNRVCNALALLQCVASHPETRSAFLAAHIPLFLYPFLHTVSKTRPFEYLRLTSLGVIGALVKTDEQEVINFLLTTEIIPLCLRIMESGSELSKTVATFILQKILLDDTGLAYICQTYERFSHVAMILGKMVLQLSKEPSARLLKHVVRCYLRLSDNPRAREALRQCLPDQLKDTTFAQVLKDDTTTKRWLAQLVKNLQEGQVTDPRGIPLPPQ

[10] = target: Serine/threonine-protein kinase ATR (Homo sapiens) (UniProt Q13535); assay: Binding affinity to ATR protein in human INA-6 cells after 3 hrs by nanoLC-MS/MS method; assay type: cell-based; in short: as §2
[11] = target: CCR4-NOT transcription complex subunit 7 (Homo sapiens) (UniProt Q9UIV1); assay: Binding affinity to CCR4-NOT transcription complex subunit 7 in human INA-6 cells after 3 hrs by nanoLC-MS/MS method; assay type: cell-based; in short: as §2
Chain of CCR4-NOT transcription complex subunit 7 (Homo sapiens) (Q9UIV1 whole entry, one chain of several): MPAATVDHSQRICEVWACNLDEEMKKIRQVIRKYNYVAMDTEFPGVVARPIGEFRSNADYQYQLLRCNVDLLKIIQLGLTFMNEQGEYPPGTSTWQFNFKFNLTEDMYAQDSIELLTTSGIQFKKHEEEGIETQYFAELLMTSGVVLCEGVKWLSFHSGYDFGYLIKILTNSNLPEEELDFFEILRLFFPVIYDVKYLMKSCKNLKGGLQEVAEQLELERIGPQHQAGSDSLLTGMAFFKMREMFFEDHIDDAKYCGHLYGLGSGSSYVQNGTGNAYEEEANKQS

[12] = target: CCR4-NOT transcription complex subunit 2 (Homo sapiens) (UniProt Q9NZN8); assay: Binding affinity to CCR4-NOT transcription complex subunit 2 in human INA-6 cells after 3 hrs by nanoLC-MS/MS method; assay type: cell-based; in short: as §2
Chain of CCR4-NOT transcription complex subunit 2 (Homo sapiens) (Q9NZN8 whole entry, one chain of several): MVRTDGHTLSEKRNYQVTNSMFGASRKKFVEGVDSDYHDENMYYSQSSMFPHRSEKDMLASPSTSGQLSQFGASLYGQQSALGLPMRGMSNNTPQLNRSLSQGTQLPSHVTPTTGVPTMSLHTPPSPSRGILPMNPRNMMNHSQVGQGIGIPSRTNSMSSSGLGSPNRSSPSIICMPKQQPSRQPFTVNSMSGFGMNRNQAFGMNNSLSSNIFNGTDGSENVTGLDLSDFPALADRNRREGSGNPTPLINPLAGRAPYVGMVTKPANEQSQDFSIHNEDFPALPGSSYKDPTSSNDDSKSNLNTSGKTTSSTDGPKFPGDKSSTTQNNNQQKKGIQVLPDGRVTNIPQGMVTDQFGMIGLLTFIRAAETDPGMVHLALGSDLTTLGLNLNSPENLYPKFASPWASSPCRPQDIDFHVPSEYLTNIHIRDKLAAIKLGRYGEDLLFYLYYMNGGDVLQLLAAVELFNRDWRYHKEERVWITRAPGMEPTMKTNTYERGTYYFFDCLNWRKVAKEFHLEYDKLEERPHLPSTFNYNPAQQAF

[13] = target: CCR4-NOT transcription complex subunit 3 (Homo sapiens) (UniProt O75175); assay: Binding affinity to CCR4-NOT transcription complex subunit 3 in human INA-6 cells after 3 hrs by nanoLC-MS/MS method; assay type: cell-based; in short: as §2
Chain of CCR4-NOT transcription complex subunit 3 (Homo sapiens) (O75175 whole entry, one chain of several): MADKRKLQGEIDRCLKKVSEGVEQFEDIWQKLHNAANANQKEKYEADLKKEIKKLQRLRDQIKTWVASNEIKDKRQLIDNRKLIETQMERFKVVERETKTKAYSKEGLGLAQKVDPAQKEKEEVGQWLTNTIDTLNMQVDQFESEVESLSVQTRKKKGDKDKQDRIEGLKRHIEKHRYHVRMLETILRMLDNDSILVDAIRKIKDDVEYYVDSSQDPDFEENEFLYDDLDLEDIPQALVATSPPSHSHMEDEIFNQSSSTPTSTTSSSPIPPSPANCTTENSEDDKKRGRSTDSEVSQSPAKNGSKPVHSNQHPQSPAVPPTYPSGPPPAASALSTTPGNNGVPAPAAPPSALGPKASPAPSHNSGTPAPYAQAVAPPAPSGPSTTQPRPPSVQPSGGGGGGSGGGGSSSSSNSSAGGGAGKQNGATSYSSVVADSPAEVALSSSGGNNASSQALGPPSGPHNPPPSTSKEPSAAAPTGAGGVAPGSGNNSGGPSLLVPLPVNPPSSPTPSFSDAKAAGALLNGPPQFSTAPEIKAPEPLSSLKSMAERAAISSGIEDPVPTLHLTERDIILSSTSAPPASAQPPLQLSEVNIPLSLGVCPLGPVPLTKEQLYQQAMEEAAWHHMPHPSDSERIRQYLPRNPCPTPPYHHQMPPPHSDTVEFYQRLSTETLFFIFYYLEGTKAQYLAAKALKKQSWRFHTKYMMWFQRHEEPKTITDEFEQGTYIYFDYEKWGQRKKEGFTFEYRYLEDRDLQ

[14] = target: T1, Heat shock factor protein 1 (Homo sapiens) (UniProt Q00613); assay: Inhibition of NVP-AUY922-induced HSF-1 phosphorylation at S326 residue in human INA-6 cells at 50 uM preincubated for 4 hrs followed by NVP-AUY922 addition measured after 4 hrs by Western blot method; assay type: cell-based; in short: as §1
T1 sequence (whole entry): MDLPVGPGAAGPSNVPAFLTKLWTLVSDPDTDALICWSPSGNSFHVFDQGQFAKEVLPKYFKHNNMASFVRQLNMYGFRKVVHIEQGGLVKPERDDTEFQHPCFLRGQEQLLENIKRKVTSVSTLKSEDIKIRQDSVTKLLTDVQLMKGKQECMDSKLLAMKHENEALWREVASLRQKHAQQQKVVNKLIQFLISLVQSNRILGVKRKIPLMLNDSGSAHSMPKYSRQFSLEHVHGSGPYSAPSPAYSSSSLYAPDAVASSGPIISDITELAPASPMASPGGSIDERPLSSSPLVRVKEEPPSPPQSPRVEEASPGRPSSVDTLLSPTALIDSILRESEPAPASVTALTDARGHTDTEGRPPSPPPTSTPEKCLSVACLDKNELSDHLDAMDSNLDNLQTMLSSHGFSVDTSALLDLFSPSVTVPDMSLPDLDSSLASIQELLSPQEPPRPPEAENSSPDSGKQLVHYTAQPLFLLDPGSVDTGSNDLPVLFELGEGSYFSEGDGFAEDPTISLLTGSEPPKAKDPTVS

INA-6 [15] = assay: Inhibition of heat shock response in human INA-6 cells assessed as reduction in HSF-1 mediated upregulation of the heat shock protein HSP72 at 50 uM preincubated for 4 hrs followed by HSP90 inhibitor and HSR inducer NVP-AUY922 addition measured after 4 hrs by Western blot method; assay type: functional, cell-based; in short: as §1
INA-6 [16] = assay: Downregulation of NVP-AUY922-induced HSF-1 protein expression in human INA-6 cells at 50 uM preincubated for 4 hrs followed by NVP-AUY922 addition measured after 4 hrs by Western blot method; assay type: functional, cell-based; in short: as §1
INA-6 [17] = assay: Effect on NVP-AUY922-induced HSF-1 mRNA expression in human INA-6 cells at 50 uM preincubated for 4 hrs followed by NVP-AUY922 addition measured after 4 hrs by RT-PCR method; assay type: functional, cell-based
In short: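 INA-6 cells exposed to compound for 4 h, then co-treated with 10 nM NVP-AUY922 for another 4 h. Total RNA isolated; HSP27, HSP72 and HSF1 transcripts measured by real-time PCR and normalized to α-tubulin. Means and standard deviations from three independent experiments.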

inhibition [14] | SMILES | HSP72 upregulation inhibition (active/not active) (INA-6 [1]) | activity call (active/not active) for inhibition of HSP27 upregulation (INA-6 [2]) | heat shock response inhibition (active/not active) (INA-6 [3]) | heat shock response inhibition (active/not active) (INA-6 [15]) | Activity (INA-6 [16]) | also measured
– | NCCOCCOCCNCCOc1ccc(C(C(=O)NCc2ccccc2)N(C(=O)CCc2ccc(O)cc2)C2CC2)cc1 (stereo not drawn) | inactive | inactive | inactive | – | – | –
– | O=C(CCCC[C@@H]1SC[C@@H]2NC(=O)N[C@@H]21)NCCOCCOCCNCCCCOc1ccc(CCC(=O)N(C2CC2)C(C(=O)NCc2ccccc2)c2ccc(Br)cc2)cc1 (mixture of isomers) | inactive | inactive | inactive | – | – | Activity [4]: Active; Activity [5]: Active; Activity [6]: Active; Activity [7]: Active; Activity [8]: Active; Activity [9]: Active; Activity [10]: Active; Activity [11]: Active; Activity [12]: Active; Activity [13]: Active
Active | C/C=C/C(=O)N(Cc1ccccc1Cl)C(C(=O)NC(C)(C)C)c1ccccc1Br (racemic) | Active | Active | Active | Active | Active | –
– | C/C=C/C(=O)N(Cc1ccco1)C(C(=O)NC1CCCCC1)c1ccccc1Br (racemic) | inactive | inactive | – | inactive | – | –
– | C=CC(=O)N(CCOCCO)C(C(=O)NC(C)(C)C)c1ccccc1Br (racemic) | inactive | inactive | – | inactive | – | –
Active | C=CC(=O)N(CCc1ccc(OC)c(OC)c1)C(C(=O)NCCCCC)c1ccccc1Br (racemic) | Active | Active | Active | Active | Active | –
Active | CCCN(C(=O)/C=C/c1ccc(OC)cc1)C(C(=O)NC1CCCCC1)c1ccccc1Br (racemic) | Active | Active | Active | Active | Active | –
– | CCCN(C(=O)/C=C/c1ccccc1)C(C(=O)NCCN1CCOCC1)c1ccccc1Br (racemic) | inactive | inactive | – | inactive | – | –
Active | CN(C(=O)/C=C/c1ccccc1)C(C(=O)NCc1ccccc1)c1ccccc1Br (racemic) | Active | Active | Active | Active | Active | –
Active | O=C(NCCN1CCOCC1)C(c1ccccc1)N(Cc1ccccc1)C(=O)/C=C/c1ccc(Cl)cc1Cl (racemic) | Active | Active | Active | Active | Active | –
Active | O=C(NCCN1CCOCC1)C(c1ccccc1Br)N(Cc1ccccc1)C(=O)/C=C/c1ccc(Cl)cc1Cl (racemic) | Active | Active | Active | Active | Active | –
Active | O=C(NCc1ccccc1)C(c1ccc(Br)cc1)N(C(=O)CCc1ccc(O)cc1)C1CC1 (racemic) | Active | Active | Active | Active | Active | –
Active | O=C(NCc1ccccc1)C(c1ccc(Br)cc1)N(C(=O)CCc1ccccc1)C1CC1 (racemic) | Active | Active | Active | Active | Active | –
– | O=C(NCc1ccccc1)C(c1ccc(O)cc1)N(C(=O)CCc1ccccc1)C1CC1 (racemic) | inactive | inactive | inactive | inactive | – | Activity (INA-6 [17]): inactive
Active | O=C(NCc1ccccc1)C(c1ccc(OCCBr)cc1)N(C(=O)CCc1ccccc1)C1CC1 (racemic) | Active | Active | Active | Active | Active | –
Active | O=C(NCc1ccccc1)C(c1ccccc1)N(C(=O)/C=C/c1ccccc1)C1CC1 (racemic) | Active | Active | Active | Active | Active | –
– | O=C(NCc1ccccc1)C(c1ccccc1Br)N(Cc1ccccc1)C(=O)/C=C/c1ccccc1 (racemic) | inactive | inactive | – | inactive | – | –

Source: ChEMBL document CHEMBL4011617, “Ugi Reaction-Derived α-Acyl Aminocarboxamides Bind to Phosphatidylinositol 3-Kinase-Related Kinases, Inhibit HSF1-Dependent Heat Shock Response, and Induce Apoptosis in Multiple Myeloma Cells” (J Med Chem, 2017)
